# Data published in ChEMBL document CHEMBL1144782, “Isoindolo[2,1-a]quinoxaline derivatives, novel potent antitumor agents with dual inhibition of tubulin polymerization and topoisomerase I” (2008).
# Active and inactive are the calls of the source. The calls are words filed in the database; no cut-off is given here.
# Key:
# NCI-H460 = experiment: Cell viability against human NCI-H460 cells at 10 uM; assay type: functional
# MCF7 = experiment: Cell viability against human MCF7 cells at 10 uM; assay type: functional
# SF-268 = experiment: Cell viability against human SF268 cells at 10 uM; assay type: functional
# Tubulin (Sus scrofa) = Tubulin (Sus scrofa) (UniProt P02554+P02550); experiment: Inhibition of pig brain tubulin polymerization at 3 uM
# Tubulin (Sus scrofa), sequence (P02550 whole entry, looked up): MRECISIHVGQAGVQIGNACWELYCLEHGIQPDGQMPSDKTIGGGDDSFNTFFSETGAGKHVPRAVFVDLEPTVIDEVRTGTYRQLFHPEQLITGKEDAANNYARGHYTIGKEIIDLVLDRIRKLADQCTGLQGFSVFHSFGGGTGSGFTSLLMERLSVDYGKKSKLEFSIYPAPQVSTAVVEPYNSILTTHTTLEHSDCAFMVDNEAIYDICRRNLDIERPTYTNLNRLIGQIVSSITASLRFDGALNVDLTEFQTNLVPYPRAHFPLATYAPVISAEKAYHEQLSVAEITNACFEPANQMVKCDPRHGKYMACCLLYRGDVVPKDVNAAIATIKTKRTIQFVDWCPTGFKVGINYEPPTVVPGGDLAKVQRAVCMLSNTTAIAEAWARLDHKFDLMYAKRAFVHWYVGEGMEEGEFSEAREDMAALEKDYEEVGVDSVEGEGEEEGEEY
# Tubulin (Sus scrofa), sequence (P02554 whole entry, looked up): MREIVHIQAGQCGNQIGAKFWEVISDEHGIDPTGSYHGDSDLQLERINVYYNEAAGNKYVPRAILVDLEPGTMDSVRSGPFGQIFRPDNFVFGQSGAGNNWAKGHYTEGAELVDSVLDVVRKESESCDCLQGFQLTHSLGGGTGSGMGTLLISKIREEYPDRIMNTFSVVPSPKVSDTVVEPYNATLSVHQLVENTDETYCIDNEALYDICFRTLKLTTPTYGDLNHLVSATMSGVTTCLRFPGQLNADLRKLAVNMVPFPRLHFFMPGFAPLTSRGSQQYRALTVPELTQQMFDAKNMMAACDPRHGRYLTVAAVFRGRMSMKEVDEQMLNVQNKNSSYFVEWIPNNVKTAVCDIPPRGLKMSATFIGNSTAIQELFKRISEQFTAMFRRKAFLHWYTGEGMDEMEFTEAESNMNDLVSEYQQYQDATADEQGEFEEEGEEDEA
# Jurkat = experiment: Cell cycle arrest in human Jurkat cells at mitosis at 0.5 uM after 24 hrs; assay type: functional
# How it was run: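 Exponentially growing Jurkat cells were exposed for 24 h, then pelleted at 400g for 5 min. Hypotonic KCl (75 mM, 4 °C) was applied for 20 min, followed by methanol–acetic acid (3:1) fixation and Giemsa staining. 400 cells per treatment were scored microscopically; mitotic index is the fraction with mitotic figures. Three independent experiments, mean ± SEM.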
# A549 = experiment: Disruption of tubulin network in human A549 cells assessed as disaggregation of microtubules at 1 uM […]; assay type: functional, cell-based
SMILES,Activity (NCI-H460),Activity (MCF7),Activity (SF-268),also measured
Cc1cc2ncc3c4ccccc4c(C#N)n3c2cc1C,78%,97%,83%,
N#Cc1c2ccccc2c2cnc3cc(Cl)c(Cl)cc3n12,104%,108%,104%,
CC(=O)O[C@H]1C(=O)[C@@]2(C)[C@H]([C@H](OC(=O)c3ccccc3)[C@]3(O)C[C@H](OC(=O)[C@H](O)[C@@H](NC(=O)c4ccccc4)c4ccccc4)C(C)=C1C3(C)C)[C@]1(OC(C)=O)CO[C@@H]1C[C@@H]2O,,,,Activity (Tubulin (Sus scrofa)): Active
N#Cc1c2ccccc2c2cnc3ccccc3n12,91%,107%,94%,
COc1cc2c(c(OC)c1OC)-c1ccc(OC)c(=O)cc1[C@@H](NC(C)=O)CC2 [COLCHICINE],,,,Activity (Jurkat): 50%
CC[C@]1(O)C[C@@H]2CN(CCc3c([nH]c4ccccc34)[C@@](C(=O)OC)(c3cc4c(cc3OC)N(C)[C@H]3[C@@](O)(C(=O)OC)[C@H](OC(C)=O)[C@]5(CC)C=CCN6CC[C@]43[C@@H]65)C2)C1,,,,Activity (A549): Active
